The source made the active and inactive calls. The rule behind the calls is not given here.

As a reminder, the IC50 is the concentration that gives 50% inhibition. Lower therefore signals greater potency in that assay. The term inhibition denotes the change of the read-out against control, counted positive when it falls. Low readings indicate a weak effect, high ones a strong effect.

One assay concerns HT-29. Nature of the assay: Antiproliferative activity against human HT29 cells after 96 hrs by microculture tetrazolium assay. The following applies: HT-29, 96 h.
Assay [1] concerns L1210. Nature of the assay: Antiproliferative activity against mouse L1210 cells after 48 hrs by microculture tetrazolium assay. The format is functional, cell-based. The following applies: L1210, 48 h. In short, it runs like this:
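L1210 cells grown in RPMI 1640 with 10% fetal calf serum, 2 mM L-glutamine, penicillin/streptomycin and 10 mM Hepes (pH 7.4). Exposed for 48 h (four doubling times) to nine serial dilutions, each in triplicate. Read-out was microculture tetrazolium assay. IC50 is the concentration that cut optical density by 50% versus untreated controls.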

In assay [2] the target is T1, Serine/threonine-protein kinase Chk1 (Homo sapiens) (UniProt O14757).
T1 sequence (whole entry): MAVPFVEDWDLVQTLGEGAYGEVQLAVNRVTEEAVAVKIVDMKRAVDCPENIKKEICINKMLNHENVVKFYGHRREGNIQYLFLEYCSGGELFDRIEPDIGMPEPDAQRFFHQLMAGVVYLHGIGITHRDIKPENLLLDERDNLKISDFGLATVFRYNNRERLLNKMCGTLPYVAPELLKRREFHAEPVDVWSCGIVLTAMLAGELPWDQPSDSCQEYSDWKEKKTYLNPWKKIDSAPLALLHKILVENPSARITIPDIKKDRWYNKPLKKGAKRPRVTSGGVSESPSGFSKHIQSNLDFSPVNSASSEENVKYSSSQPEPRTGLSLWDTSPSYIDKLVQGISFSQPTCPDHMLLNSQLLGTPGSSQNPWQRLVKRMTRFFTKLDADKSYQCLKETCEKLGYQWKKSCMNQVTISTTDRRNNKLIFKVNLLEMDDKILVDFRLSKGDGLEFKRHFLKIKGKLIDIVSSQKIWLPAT
Nature of the assay: Inhibition of human Chk1 expressed in sf9-baculovirus system at 10 uM.

The target of assay [3] is T2, Serine/threonine-protein kinase Chk1 (Homo sapiens, UniProt O14757).
T2 sequence (O14757 whole entry): T1 sequence (whole entry)
Nature of the assay: Inhibition of human Chk1 expressed in sf9-baculovirus system. The essentials:
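Kinase was GST-tagged Chk1 purified from extracts of Sf9 cells infected with a GST-Chk1 baculovirus. Assay format followed a published method.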

The subject of assay [4] is L1210. Nature of the assay: Cell cycle arrest in mouse L1210 cells by accumulation at G2M phase at 1 uM after 21 hrs by flow cytometry. The class given is functional. The essentials:
(§1)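 L1210 cells at 2.5 × 10⁵ cells/mL incubated 21 h with various compound concentrations. Fixed in 70% ethanol, washed, then stained 30 min in D-PBS containing RNAse and propidium iodide. DNA content analysed by flow cytometry.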

For assay [5], the system named is L1210. Nature of the assay: Cell cycle arrest in mouse L1210 cells by accumulation at G1 phase at 1 uM after 21 hrs by flow cytometry. The class given is functional. In short, it runs like this: as §1
Background: Flow cytometry measures light scatter and fluorescence of single cells or particles in a stream.

Assay [6] deals with L1210. Nature of the assay: Cell cycle arrest in mouse L1210 cells by accumulation at G2M phase at 5 uM after 21 hrs by flow cytometry. The format is functional. In short, it runs like this:
as §1

Assay [7] deals with L1210. Nature of the assay: Toxicity against mouse L1210 cells at 20 uM. The class given is functional, cell-based.

On to `CN(C)CCN1C(=O)c2c(c3c4cnccc4[nH]c3c3[nH]c4cc(OCc5ccccc5)ccc4c23)C1=O`, for which the IC50 turned out to be 2.9 µM in the assay with HT-29 and 1.4 µM with L1210 [1]. The compound also returned an inhibition in assay [2] of 32.7%.

In the case of `CN(C)CCN1C(=O)c2c(c3c4cc(OCc5ccccc5)ccc4[nH]c3c3[nH]c4ccncc4c23)C1=O`, the 50% inhibitory concentration (IC50) in the assay with HT-29 was found to be 19.5 µM; with L1210 [1], 16.3 µM. For the same compound, the inhibition in assay [2] was 17.6%.

With `O=C1NC(=O)c2c1c1c3cnccc3[nH]c1c1[nH]c3ccc(O)cc3c21`, the values for the IC50 (in the assay with HT-29; in the assay on L1210 [1]; in assay [3]) were over 100 µM, 80.7 µM and 0.027 µM, respectively. This compound also had an inhibition in assay [2] of 99.1%.

Regarding `O=C1NC(=O)c2c1c1c3ccc(O)cc3[nH]c1c1[nH]c3ccncc3c21`, the half-maximal inhibitory concentration (IC50) in the assay on HT-29 is over 100 µM; in the assay with L1210 [1] it was 3.3 µM; in assay [3] it was 0.014 µM. This compound registered an inhibition in assay [2] of 98.7%.

`CN(C)CCN1C(=O)c2c(c3c4cnccc4[nH]c3c3[nH]c4ccccc4c23)C1=O`: the IC50 with HT-29 is 3.8 µM; in the assay on L1210 [1] it was 0.47 µM. This compound displayed an inhibition in assay [2] of 49.4%.

Take `CN1C(=O)c2c(c3c4cc(O)ccc4[nH]c3c3[nH]c4ccncc4c23)C1=O`: the figures for the half-maximal inhibitory concentration (IC50) with HT-29 and in the assay with L1210 [1] were over 100 µM and 11.9 µM, respectively. For the same compound, the inhibition in assay [2] turned out to be 38.5%.

As for `CN(C)CCN1C(=O)c2c(c3c4cc5c(cc4[nH]c3c3[nH]c4ccncc4c23)OCO5)C1=O`, the values for the IC50 with HT-29 and in the assay with L1210 [1] were 1.76 µM and 0.195 µM, respectively. This compound gave an inhibition in assay [2] of 6.7%. Besides, the Activity with L1210 [4] is on record as 62%.

In the case of `O=C1NC(=O)c2c1c1c3ccccc3[nH]c1c1[nH]c3ccncc3c21`, the values for the IC50 (in the assay with HT-29; with L1210 [1]; in assay [3]) were 1.5 µM, 0.6 µM and 5 µM, respectively. The compound further gave an Activity in the assay with L1210 [5] of 60%. In assay [2], this compound displayed an inhibition of 98.6%.

Take `CC(=O)OC[C@H]1O[C@@H](n2c3ccccc3c3c4c(c5c6c[n+](Cc7ccccc7)ccc6[nH]c5c32)C(=O)N(C)C4=O)[C@H](OC(C)=O)[C@@H](OC(C)=O)[C@@H]1OC(C)=O`: the IC50 in the assay on HT-29 was over 100 µM; with L1210 [1], 14.3 µM. In assay [2], this compound came in with an inhibition of 46.5%.

On to `CN1C(=O)c2c(c3c4ccccc4n([C@@H]4O[C@H](CO)[C@@H](O)[C@H](O)[C@H]4O)c3c3[nH]c4cc[n+](Cc5ccccc5)cc4c23)C1=O`, for which the results for the 50% inhibitory concentration (IC50) in the assay on HT-29 and in the assay on L1210 [1] were 63.7 µM and 12.8 µM, respectively. Moreover, the inhibition in assay [2] amounted to 51.4%.

`O=C1NC(=O)c2c1c1c3ccc(OCc4ccccc4)cc3[nH]c1c1[nH]c3ccncc3c21`: the values for the half-inhibitory concentration (IC50) (with HT-29; in the assay with L1210 [1]; in assay [3]) were 32.4 µM, 1.1 µM and 0.072 µM, respectively. For the same compound, the inhibition in assay [2] was 95.9%. In the assay on L1210 [6], this compound showed an Activity of 43%.

For `CN1C(=O)c2c(c3c4cnccc4[nH]c3c3[nH]c4cc(O)ccc4c23)C1=O`, the IC50 in the assay with HT-29 was determined as 16.2 µM; in the assay with L1210 [1] it was 2.7 µM; in assay [3], 5 µM. In assay [2], the inhibition was determined as 66.6%. Besides, the outcome with L1210 [7] was Active.

Regarding `CN1C(=O)c2c(c3c4cnccc4[nH]c3c3[nH]c4cc(OCc5ccccc5)ccc4c23)C1=O`, the results for the half-maximal inhibitory concentration (IC50) in the assay on HT-29 and with L1210 [1] were 2 µM and 0.6 µM, respectively. This compound also had an inhibition in assay [2] of 27%.

In the case of `CN1C(=O)c2c(c3c4cc5c(cc4[nH]c3c3[nH]c4ccncc4c23)OCO5)C1=O`, the 50% inhibitory concentration (IC50) came out at 3.35 µM with HT-29 and 0.495 µM with L1210 [1]. In addition, the inhibition in assay [2] was 26.7%.

`CN(C)CCN1C(=O)c2c(c3c4cc(O)ccc4[nH]c3c3[nH]c4ccncc4c23)C1=O`: the concentration for half-maximal inhibition (IC50) turned out to be 50.9 µM in the assay with HT-29 and 2.6 µM in the assay with L1210 [1]. Also, the inhibition in assay [2] was found to be 48.9%.

Compound `CN1C(=O)c2c(c3c4ccccc4n([C@@H]4O[C@H](COCc5ccccc5)[C@@H](OCc5ccccc5)[C@H](OCc5ccccc5)[C@H]4OCc4ccccc4)c3c3[nH]c4ccncc4c23)C1=O` gave an IC50 in the assay with L1210 [1] of over 100 µM. For the same compound, the inhibition in assay [2] was 49%.

On to `O=C1NC(=O)c2c1c1c3cnccc3[nH]c1c1[nH]c3ccc(OCc4ccccc4)cc3c21`, for which the IC50 with HT-29 came out at 7.6 µM; in the assay with L1210 [1] it was 1.5 µM; in assay [3], 1.32 µM. This compound also came in with an inhibition in assay [2] of 90.6%.

Source of the values: ChEMBL document CHEMBL1157170, “Novel 5-azaindolocarbazoles as cytotoxic agents and Chk1 inhibitors” (Bioorg Med Chem, 2008).
